Source: PMC5164959 (Biochemical pharmacology, 2016)
Like-named read-outs stand apart in the source and are kept apart here.

How the values were obtained:
5-HT7 = 5-HT7 (Homo sapiens, UniProt P34969); assay: Radioligand competition binding assay
In short: (§1)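 Run by the NIMH PDSP as radioligand competition binding assays. The primary screen used 10 μM test compound and reported mean percent inhibition of radioligand binding (n=4); above 50% counted as significant. At those receptors, IC50 values came from non-linear regression of competition binding isotherms and were converted to Ki with the Cheng-Prusoff equation.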

5-HT1D = 5-HT1D (Homo sapiens, UniProt P28221); assay: Radioligand competition binding assay
Chain of 5-HT1D (P28221 whole entry, species assumed): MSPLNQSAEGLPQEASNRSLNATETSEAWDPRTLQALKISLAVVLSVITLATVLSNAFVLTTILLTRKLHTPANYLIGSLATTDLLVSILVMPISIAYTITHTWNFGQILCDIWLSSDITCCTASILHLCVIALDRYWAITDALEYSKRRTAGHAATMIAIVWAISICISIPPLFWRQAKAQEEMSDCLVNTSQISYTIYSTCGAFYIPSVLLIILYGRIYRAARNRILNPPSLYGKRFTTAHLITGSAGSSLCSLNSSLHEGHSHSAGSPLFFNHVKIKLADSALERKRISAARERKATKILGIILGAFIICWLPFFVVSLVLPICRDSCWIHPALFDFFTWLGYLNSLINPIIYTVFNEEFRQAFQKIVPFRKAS
In short: as §1

DGKβ [1] = conditions: 30 μM R59022; cited from earlier work
DGKβ [2] = biological target: DGKβ (Rattus norvegicus, UniProt P49621); assay: Kinase assay with HEK 293T cell homogenate over-expressing DGKβ; format: biochemical; conditions: 20 μM inhibitor, dioleoyl DAG liposomes
In short: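 Reactions contained 5 μg homogenate, 2 mM liposomes (10 mol% dioleoyl DAG, 40 mol% PS, 50 mol% PC), buffer B, 1 mM DTT, 1 mM CaCl2 and [γ32P]-ATP, 20 min at 30°C. Test compound was added from DMSO. Organic-phase 32P was counted and expressed as percent of DMSO control after subtracting the GFP-lysate background.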

DGKα [3] = biological target: T1, DGKα (Rattus norvegicus, UniProt P51556); assay: Kinase assay with purified DGKα and PC:DAG:PS liposomes; format: biochemical; conditions: for Vmax (ATP): ATP-dependent activity; for Vmax (DAG): DAG-dependent activity; for Decrease of Vmax of purified DGKα: 0.5 mol% drug
T1 sequence (P51556 whole entry): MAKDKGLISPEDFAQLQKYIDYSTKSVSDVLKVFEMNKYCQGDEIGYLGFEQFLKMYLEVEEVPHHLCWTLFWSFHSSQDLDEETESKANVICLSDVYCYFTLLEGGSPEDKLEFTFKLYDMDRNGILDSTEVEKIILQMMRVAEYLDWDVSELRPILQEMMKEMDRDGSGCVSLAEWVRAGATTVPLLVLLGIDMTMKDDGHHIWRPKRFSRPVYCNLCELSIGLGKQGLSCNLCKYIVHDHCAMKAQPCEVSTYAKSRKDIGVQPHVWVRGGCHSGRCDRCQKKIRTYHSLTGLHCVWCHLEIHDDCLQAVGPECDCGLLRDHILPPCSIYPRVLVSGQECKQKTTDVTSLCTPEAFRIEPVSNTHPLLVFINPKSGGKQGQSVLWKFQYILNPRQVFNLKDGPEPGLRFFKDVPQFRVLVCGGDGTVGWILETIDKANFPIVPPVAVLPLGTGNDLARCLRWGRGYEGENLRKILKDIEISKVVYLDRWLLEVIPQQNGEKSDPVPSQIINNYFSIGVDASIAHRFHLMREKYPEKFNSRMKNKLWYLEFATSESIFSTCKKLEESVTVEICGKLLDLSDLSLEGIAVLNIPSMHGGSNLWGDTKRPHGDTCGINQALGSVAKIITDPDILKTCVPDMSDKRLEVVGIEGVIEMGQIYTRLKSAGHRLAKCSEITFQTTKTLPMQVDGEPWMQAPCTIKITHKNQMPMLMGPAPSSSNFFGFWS
In short: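 Rat FLAG-DGKα was expressed in HeLa cells by adenovirus (72 h) and purified on FLAG M2 beads. Reactions contained buffer B (MOPS pH 7.5), 1 mM CaCl2, 1 mM DTT and 4.75 mM PC:PS:DAG liposomes (5 mol% DAG), with test compound built into the liposomes at 0.5 or 2.0 mol% or added from DMSO. Reactions with [γ32P]-ATP ran 15 min at 25°C. Km and Vmax came from Michaelis-Menten non-linear regression.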

DGKθ = conditions: cited from earlier work
DGKε = conditions: cited from earlier work
5-HT6 = 5-HT6 (Homo sapiens, UniProt P50406); assay: Radioligand competition binding assay
Chain of 5-HT6 (P50406 whole entry, species assumed): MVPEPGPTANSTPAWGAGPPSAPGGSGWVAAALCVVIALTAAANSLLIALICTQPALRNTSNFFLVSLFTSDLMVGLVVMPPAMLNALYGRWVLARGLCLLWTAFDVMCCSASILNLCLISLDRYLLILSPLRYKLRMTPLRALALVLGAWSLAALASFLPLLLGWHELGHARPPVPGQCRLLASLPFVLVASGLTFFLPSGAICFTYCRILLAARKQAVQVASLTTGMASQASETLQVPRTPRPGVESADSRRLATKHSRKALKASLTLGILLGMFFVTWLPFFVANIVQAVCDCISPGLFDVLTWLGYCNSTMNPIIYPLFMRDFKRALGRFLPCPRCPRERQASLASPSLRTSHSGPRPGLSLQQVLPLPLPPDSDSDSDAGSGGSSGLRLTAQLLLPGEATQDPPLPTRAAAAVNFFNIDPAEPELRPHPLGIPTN
In short: as §1

DGKδ = DGKδ (Homo sapiens, UniProt Q16760); assay: Kinase assay with HEK 293T cell homogenate over-expressing DGKδ; format: biochemical; conditions: 20 μM inhibitor, dioleoyl DAG liposomes
Chain of DGKδ (Q16760 1-1170 isoform Q16760-2): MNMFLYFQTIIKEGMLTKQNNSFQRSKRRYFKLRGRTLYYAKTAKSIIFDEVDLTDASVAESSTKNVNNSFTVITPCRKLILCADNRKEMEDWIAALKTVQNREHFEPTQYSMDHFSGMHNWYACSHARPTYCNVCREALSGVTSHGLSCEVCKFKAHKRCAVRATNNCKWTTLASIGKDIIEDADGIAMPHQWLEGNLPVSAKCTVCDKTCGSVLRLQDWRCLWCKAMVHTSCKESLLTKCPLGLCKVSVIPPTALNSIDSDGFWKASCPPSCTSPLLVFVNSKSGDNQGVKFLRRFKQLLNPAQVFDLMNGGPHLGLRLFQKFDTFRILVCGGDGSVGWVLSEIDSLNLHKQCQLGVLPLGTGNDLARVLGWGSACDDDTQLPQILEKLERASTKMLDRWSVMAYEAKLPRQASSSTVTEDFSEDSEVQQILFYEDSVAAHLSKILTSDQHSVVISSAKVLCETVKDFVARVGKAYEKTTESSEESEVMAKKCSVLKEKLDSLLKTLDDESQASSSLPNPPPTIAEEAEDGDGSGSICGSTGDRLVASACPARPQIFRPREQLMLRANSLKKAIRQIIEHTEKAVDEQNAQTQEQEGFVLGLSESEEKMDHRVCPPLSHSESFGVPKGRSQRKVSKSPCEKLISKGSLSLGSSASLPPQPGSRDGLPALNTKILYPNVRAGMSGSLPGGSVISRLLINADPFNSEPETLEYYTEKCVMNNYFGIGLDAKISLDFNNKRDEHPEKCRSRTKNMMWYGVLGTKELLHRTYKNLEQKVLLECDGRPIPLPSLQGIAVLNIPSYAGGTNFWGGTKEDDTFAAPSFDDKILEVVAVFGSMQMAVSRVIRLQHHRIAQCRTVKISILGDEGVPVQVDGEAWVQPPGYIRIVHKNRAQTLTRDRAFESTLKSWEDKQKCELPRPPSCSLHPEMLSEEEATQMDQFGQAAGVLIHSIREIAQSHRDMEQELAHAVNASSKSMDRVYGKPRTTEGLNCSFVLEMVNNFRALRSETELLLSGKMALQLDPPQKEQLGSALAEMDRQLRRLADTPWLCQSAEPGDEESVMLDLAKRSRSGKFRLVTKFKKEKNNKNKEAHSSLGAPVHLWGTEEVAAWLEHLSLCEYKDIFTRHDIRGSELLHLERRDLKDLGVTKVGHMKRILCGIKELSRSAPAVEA
In short: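 Reactions without CaCl2 contained 5 μg homogenate, 2 mM liposomes (10 mol% dioleoyl DAG, 40 mol% PS, 50 mol% PC), buffer B, 1 mM DTT and [γ32P]-ATP, 20 min at 30°C. Test compound was added from DMSO. Extracted 32P-lipid was counted, GFP-lysate normalized, and expressed as percent of DMSO control.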

5-HT2C = biological target: T2, 5-HT2C (Homo sapiens, UniProt P28335); assay: Radioligand competition binding assay; conditions: read-out: Ki 5-HT2C; Cheng-Prusoff from best-fit IC50
T2 sequence (P28335 33-458): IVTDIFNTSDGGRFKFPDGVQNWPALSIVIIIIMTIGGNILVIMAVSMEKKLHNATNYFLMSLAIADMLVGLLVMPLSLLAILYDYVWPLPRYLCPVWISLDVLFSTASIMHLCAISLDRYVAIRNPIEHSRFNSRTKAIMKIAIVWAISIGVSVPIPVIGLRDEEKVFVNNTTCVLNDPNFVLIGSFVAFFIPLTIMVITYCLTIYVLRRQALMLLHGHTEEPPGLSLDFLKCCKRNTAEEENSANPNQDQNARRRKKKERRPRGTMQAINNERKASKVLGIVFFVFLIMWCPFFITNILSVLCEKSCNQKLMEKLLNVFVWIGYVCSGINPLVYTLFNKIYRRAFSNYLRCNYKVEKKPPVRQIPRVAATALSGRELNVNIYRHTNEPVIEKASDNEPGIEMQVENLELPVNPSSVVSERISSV

5-HT1A = biological target: T3, 5-HT1A (Homo sapiens, UniProt P08908); assay: Radioligand competition binding assay
T3 sequence (P08908 1-422): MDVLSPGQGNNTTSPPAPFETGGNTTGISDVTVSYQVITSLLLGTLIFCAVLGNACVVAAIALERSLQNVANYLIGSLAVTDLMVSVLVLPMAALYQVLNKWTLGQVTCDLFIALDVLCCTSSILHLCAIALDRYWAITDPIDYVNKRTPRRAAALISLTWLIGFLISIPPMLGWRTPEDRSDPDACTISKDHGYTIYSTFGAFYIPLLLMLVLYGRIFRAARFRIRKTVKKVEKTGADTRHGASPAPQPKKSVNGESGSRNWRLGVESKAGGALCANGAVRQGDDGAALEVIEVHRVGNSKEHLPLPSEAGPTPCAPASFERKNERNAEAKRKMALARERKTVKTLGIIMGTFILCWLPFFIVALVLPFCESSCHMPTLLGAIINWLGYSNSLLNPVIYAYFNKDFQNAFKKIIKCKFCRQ

DGKα [4] = biological target: T1, DGKα; assay: Kinase assay with HEK 293T cell homogenate over-expressing DGKα; format: biochemical
In short: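 Each reaction held 5 μg homogenate protein, 2 mM extruded PC:PS:DAG liposomes (10 mol% dioleoyl, dioctanoyl or stearoyl-arachidonoyl DAG), buffer B, 1 mM DTT, 1 mM CaCl2 and 1 mM [γ32P]-ATP, run 20 min at 30°C. Test compounds came from DMSO stocks. 32P-PA was counted, normalized to GFP lysate and to DMSO control; IC50 from log[inhibitor] versus normalized response.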

5-HTRs = assay: Agonist functional assays at 5 serotonin receptors; format: cell-based; conditions: 5 receptors where low Ki values were observed; data not shown
DGKγ = conditions: 30 μM R59022; cited from earlier work
5-HT2A = 5-HT2A (Homo sapiens, UniProt P28223); assay: Radioligand competition binding assay
Chain of 5-HT2A (P28223 whole entry, species assumed): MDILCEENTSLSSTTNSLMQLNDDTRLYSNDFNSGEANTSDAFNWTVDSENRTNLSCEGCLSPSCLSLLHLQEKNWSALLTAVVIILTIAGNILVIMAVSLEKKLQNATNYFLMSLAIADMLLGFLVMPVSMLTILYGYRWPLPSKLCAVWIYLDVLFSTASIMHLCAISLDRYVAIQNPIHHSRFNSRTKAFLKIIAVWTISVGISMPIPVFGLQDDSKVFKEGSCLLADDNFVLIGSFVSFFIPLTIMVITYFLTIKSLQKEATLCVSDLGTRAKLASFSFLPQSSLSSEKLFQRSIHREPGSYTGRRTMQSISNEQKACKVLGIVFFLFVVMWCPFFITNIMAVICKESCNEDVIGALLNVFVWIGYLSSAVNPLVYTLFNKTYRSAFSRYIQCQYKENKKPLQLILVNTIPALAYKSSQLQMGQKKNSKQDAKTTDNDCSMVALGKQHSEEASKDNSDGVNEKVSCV

Chain of 5-HT7 (P34969 whole entry, species assumed): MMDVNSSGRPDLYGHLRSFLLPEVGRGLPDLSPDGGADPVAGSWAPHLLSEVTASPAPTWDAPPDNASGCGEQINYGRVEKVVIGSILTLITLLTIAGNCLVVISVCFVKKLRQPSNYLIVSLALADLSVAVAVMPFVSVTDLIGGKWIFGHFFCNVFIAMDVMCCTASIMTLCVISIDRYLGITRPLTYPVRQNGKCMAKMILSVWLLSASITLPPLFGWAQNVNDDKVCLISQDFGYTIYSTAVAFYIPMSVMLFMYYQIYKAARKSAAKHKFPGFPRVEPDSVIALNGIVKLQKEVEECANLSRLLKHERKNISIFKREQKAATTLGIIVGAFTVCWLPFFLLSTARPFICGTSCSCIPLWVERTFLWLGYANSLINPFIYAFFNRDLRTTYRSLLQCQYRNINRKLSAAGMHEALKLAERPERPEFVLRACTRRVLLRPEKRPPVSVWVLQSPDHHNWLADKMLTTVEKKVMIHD

With Cc1nc2sccn2c(=O)c1CCN1CCC(=C(c2ccccc2)c2ccc(F)cc2)CC1 [R59022] the “Percent Inhibition of Binding 5-HT7” value (5-HT7; 10 μM test compound, n=4) was 98.5%, the Ki (5-HT7; read-out: Ki 5-HT7, Cheng-Prusoff from best-fit IC50) was 14.2 nM and the “Percent Inhibition of Binding 5-HT1D” value (5-HT1D; 10 μM test compound, n=4) was 90.4%. The Ki (5-HT1D; read-out: Ki 5-HT1D, Cheng-Prusoff from best-fit IC50) was 12.3 nM, the “Inhibition of DGKβ” value (DGKβ [1]) was “did not inhibit” and the “Activity of DGKβ, percent of control” value (DGKβ [2]) was “not detectably inhibited”. For the same compound, the “Vmax (ATP)” value (DGKα [3]; 0.5 mol% drug in liposomes, 5 mol% DAG) was 32 ± 1 nmol/min/mg, the “Vmax (DAG)” value (DGKα [3]; 0.5 mol% drug in liposomes, 1 mM ATP) was 22 ± 1 nmol/min/mg and the “Decrease of Vmax of purified DGKα” value (DGKα [3]; in the context of ATP) was 25%. For the same compound, the “Decrease of Vmax of purified DGKα” value (DGKα [3]; in the context of DAG) was 40%, the “Vmax (ATP)” value (DGKα [3]; 2.0 mol% drug in liposomes, 5 mol% DAG) was 20 ± 1 ^† nmol/min/mg and the “Vmax (DAG)” value (DGKα [3]; 2.0 mol% drug in liposomes, 1 mM ATP) was 16 ± 1.5 nmol/min/mg. The Km (DGKα [3]; read-out: Km^app (ATP), 0.5 mol% drug in liposomes, 5 mol% DAG) was 50 ± 10 µM, the Km (DGKα [3]; read-out: Km^app (ATP), 2.0 mol% drug in liposomes, 5 mol% DAG) was 30 ± 10 µM and the Km (DGKα [3]; read-out: Km^app (DAG), 0.5 mol% drug in liposomes, 1 mM ATP) was 110 ± 20 µM. The Km (DGKα [3]; read-out: Km^app (DAG), 2.0 mol% drug in liposomes, 1 mM ATP) was 100 ± 20 µM, the “Inhibition of DGKθ” value (DGKθ) was “reported to inhibit” and the “Inhibition of DGKε” value (DGKε) was “reported to inhibit”. For the same compound, the “Percent Inhibition of Binding 5-HT6” value (5-HT6; 10 μM test compound, n=4) was 96.9%, the Ki (5-HT6; read-out: Ki 5-HT6, Cheng-Prusoff from best-fit IC50) was 55.3 nM and the “Activity of DGKδ, percent of control” value (DGKδ) was “not detectably inhibited”. For the same compound, the Ki (5-HT2C) was 0.8 nM, the “Percent Inhibition of Binding 5-HT1A” value (5-HT1A; 10 μM test compound, n=4) was 82.4% and the Ki (5-HT1A; read-out: Ki 5-HT1A, Cheng-Prusoff from best-fit IC50) was 410 nM. The “Activity of DGKα, percent of control” value (DGKα [4]; 20 μM inhibitor, liposomes with dioleoyl DAG, cell homogenate) was “decreased by about half”, the “Potency against DGKα with other DAG species” value (DGKα [4]; 20 μM, liposomes containing dioctanoyl or stearoyl arachidonoyl DAG) was “similarly potent” and the IC50 (DGKα [4]; read-out: IC50 for DGKα, cell homogenate, 1 mM ATP, 10 mol% DAG) was ~25 µM. For the same compound, the “Agonist activity at 5-HTRs” value (5-HTRs) was “very low to no activity”, the “Inhibition of DGKγ” value (DGKγ) was “did not inhibit” and the “Percent Inhibition of Binding 5-HT2A” value (5-HT2A; 10 μM test compound, n=4) was 98.2%. For the same compound, the Ki (5-HT2A; read-out: Ki 5-HT2A, Cheng-Prusoff from best-fit IC50) was 2.2 nM.
